Measured values from ChEMBL document CHEMBL1687745 (Antimicrob Agents Chemother, 2009).
Converted amounts (≈) assume the structure as drawn. The source made the active and inactive calls. The rule behind the calls is not given here.

Assays:
[1] = tested on: Bacillus anthracis; assay: Antimicrobial activity against Bacillus anthracis Sterne spores by broth microdilution method; format: functional
[2] = tested on: Bacillus anthracis; assay: Antimicrobial activity against Bacillus anthracis Sterne vegetative cells by broth microdilution method; format: functional
[3] = tested on: Bacillus subtilis; assay: Inhibition of RNA synthesis in Bacillus subtilis BD54 at 5 X MIC by [5-3H]uridine incorporation assay; format: functional
How it was run: (§1)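 Precursors were [methyl-3H]thymidine (DNA), [5-3H]uridine (RNA), L-[4,5-3H]leucine (protein) and N-acetyl-D-[1-3H]glucosamine (cell wall). Samples taken over time, precipitated with equal volume of ice-cold 20% TCA, filtered on glass fibre, and counted. cpm plotted against time.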

[4] = tested on: Bacillus subtilis; assay: Inhibition of cell wall synthesis in Bacillus subtilis BD54 at 5 X MIC by N-acetyl-D-[1-3H] glucosamine incorporation assay; format: functional; how it was run: as §1
[5] = tested on: Bacillus subtilis; assay: Inhibition of protein synthesis in Bacillus subtilis BD54 at 5 X MIC by L-[4,5-3H]leucine incorporation assay; format: functional, organism-based; how it was run: as §1
[6] = tested on: Bacillus subtilis; assay: Inhibition of DNA synthesis in Bacillus subtilis BD54 at 5 X MIC by [3H]thymidine incorporation assay; format: functional, organism-based; how it was run: as §1

Structure (SMILES)	MIC [1]	MIC [2]	further results
C(=C\c1cc2ccc(C3=NCCN3)cc2o1)/c1cc2ccc(C3=NCCN3)cc2[nH]1	4.7 µg/mL (≈ 11.9 µM)	19 µg/mL (≈ 48 µM)	–
N=C(N)c1ccc(-c2nc3cc(C(=N)N)ccc3[nH]2)cc1	> 14 µg/mL	> 14 µg/mL	–
CN[C@H](CC(C)C)C(=O)N[C@H]1C(=O)N[C@@H](CC(N)=O)C(=O)N[C@H]2C(=O)N[C@H]3C(=O)N[C@H](C(=O)N[C@H](C(=O)O)c4cc(O)cc(O)c4-c4cc3ccc4O)[C@H](O)c3ccc(c(Cl)c3)Oc3cc2cc(c3O[C@@H]2O[C@H](CO)[C@@H](O)[C@H](O)[C@H]2O[C@H]2C[C@](C)(N)[C@H](O)[C@H](C)O2)Oc2ccc(cc2Cl)[C@H]1O	–	–	inhibition [3]: Active; inhibition [4]: Active; inhibition [5]: Active; inhibition [6]: Active
Cc1c(/C=C/c2oc3ccc(C(=N)N)cc3c2C)oc2cc(C(=N)N)ccc12	> 18 µg/mL	> 18 µg/mL	–
Nc1ccc(C2=Cc3ccc(N)cc3S2(=O)=O)cc1	> 11 µg/mL	> 11 µg/mL	–
N=C(N)c1ccc2oc(/C=C/C=C/c3cc4cc(C(=N)N)ccc4o3)cc2c1	2.2 µg/mL (≈ 5.94 µM)	18 µg/mL (≈ 48.6 µM)	–
N=C(N)c1ccc2cc(/C=C/c3cc4ccc(C(=N)N)cc4o3)[nH]c2c1	2.1 µg/mL (≈ 6.12 µM)	4.2 µg/mL (≈ 12.2 µM)	–
N=C(N)c1ccc(/C=C/c2cc3cc(C(=N)N)ccc3o2)cc1	> 15 µg/mL	> 15 µg/mL	–
C(=C\c1cc2ccc(C3=NCCN3)cc2[nH]1)/c1ccc(C2=NCCN2)cc1	8.6 µg/mL (≈ 24.2 µM)	> 17 µg/mL	–
C(=C\c1cc2cc(C3=NCCN3)ccc2o1)/c1cc2cc(C3=NCCN3)ccc2o1	> 19 µg/mL	> 19 µg/mL	–
N=C(N)c1ccc(/C=C/c2cc3ccc(C(=N)N)cc3[nH]2)cc1	7.5 µg/mL (≈ 24.7 µM)	15 µg/mL (≈ 49.4 µM)	–
c1cc(-c2[nH]c3cc(C4=NCCN4)ccc3c2-c2cc3ccc(C4=NCCN4)cc3[nH]2)ccc1C1=NCCN1	24.9 µg/mL (≈ 48.6 µM)	24.9 µg/mL (≈ 48.6 µM)	–
C(=C\c1nc2ccccc2[nH]1)/c1nc2ccccc2[nH]1	> 10 µg/mL	> 10 µg/mL	–
N=C(N)c1ccc2oc(CCc3cc4ccc(C(=N)N)cc4[nH]3)cc2c1	8.4 µg/mL (≈ 24.3 µM)	8.4 µg/mL (≈ 24.3 µM)	–
OCCn1c(/C=C/c2nc3ccccc3[nH]2)nc2ccccc21	> 12 µg/mL	> 12 µg/mL	–
c1cc(-c2cc3ccc(C4=NCCN4)cc3s2)ccc1C1=NCCN1	> 17 µg/mL	> 17 µg/mL	–
C(/C=C/c1cc2cc(C3=NCCN3)ccc2o1)=C\c1cc2cc(C3=NCCN3)ccc2o1	9.9 µg/mL (≈ 23.4 µM)	19.8 µg/mL (≈ 46.9 µM)	–
C(/C=C/c1cc2cc(C3=NCCN3)ccc2o1)=C\c1ccc(C2=NCCN2)cc1	18.2 µg/mL (≈ 47.6 µM)	18.2 µg/mL (≈ 47.6 µM)	–
Cc1cc(N)c2cc(NC(=O)Nc3ccc4nc(C)cc(N)c4c3)ccc2n1 [AMINOQUINURIDE]	4.5 µg/mL (≈ 12.1 µM)	17.8 µg/mL (≈ 47.8 µM)	–
N=C(N)c1ccc(-c2cc3cc(C(=N)N)ccc3s2)cc1	> 15 µg/mL	> 15 µg/mL	–

Structure (SMILES)	MIC [1]	MIC [2]	further results
N=C(N)c1ccc(Oc2ccc(-c3cc4ccc(C(=N)N)cc4[nH]3)cc2)cc1	4 µg/mL (≈ 10.8 µM)	4 µg/mL (≈ 10.8 µM)	–
N=C(N)N/N=C/c1ccc2cc(-c3ccc(/C=N/N=C(N)N)cc3)sc2c1	4.5 µg/mL (≈ 11.9 µM)	18 µg/mL (≈ 47.6 µM)	–
C(=C\c1cc2ccc(C3=NCCN3)cc2o1)/c1cc2cc(C3=NCCN3)ccc2[nH]1	19 µg/mL (≈ 48 µM)	> 19 µg/mL	–
N=C(N)c1ccc(-n2cc3cc(C(=N)N)ccc3n2)cc1	> 14 µg/mL	> 14 µg/mL	–
N=C(N)c1ccc(-n2nc3ccc(C(=N)N)cc3n2)cc1	> 14 µg/mL	> 14 µg/mL	–
N=C(N)c1ccc(-c2cc3ccc(C(=N)N)cc3s2)cc1	> 19 µg/mL	> 19 µg/mL	–
C(=C\c1cc2cc(C3=NCCN3)ccc2s1)/c1ccc(C2=NCCN2)cc1	17.8 µg/mL (≈ 47.8 µM)	17.8 µg/mL (≈ 47.8 µM)	–
C(=C\c1cc2cc(C3=NCCN3)ccc2[nH]1)/c1ccc(C2=NCCN2)cc1	> 17 µg/mL	> 17 µg/mL	–
N=C(N)c1ccc2oc(/C=C/C=C/C=C/c3cc4cc(C(=N)N)ccc4o3)cc2c1	2.3 µg/mL (≈ 5.8 µM)	9.4 µg/mL (≈ 23.7 µM)	–
N=C(N)c1ccc(NC(=O)c2cc3ccc(C(=N)N)cc3o2)cc1	> 16 µg/mL	> 16 µg/mL	–
N=C(N)c1ccc(-c2[nH]c3cc(C(=N)N)ccc3c2N)cc1	> 15 µg/mL	> 15 µg/mL	–
N=C(N)Nc1ccc(-c2cc3cc(NC(=N)N)ccc3s2)cc1	15.9 µg/mL (≈ 49 µM)	> 16 µg/mL	–
O=C(Nc1ccc(C2=NCCN2)cc1)c1cc2ccc(C3=NCCN3)cc2o1	> 18 µg/mL	> 18 µg/mL	–
CO[C@H]1/C=C/O[C@@]2(C)Oc3c(C)c(O)c4c(O)c(c(/C=N/N5CCN(C)CC5)c(O)c4c3C2=O)NC(=O)/C(C)=C\C=C\[C@H](C)[C@H](O)[C@@H](C)[C@@H](O)[C@@H](C)[C@H](OC(C)=O)[C@@H]1C	–	–	inhibition [3]: Active; inhibition [4]: Active; inhibition [5]: Active; inhibition [6]: Active
N=C(N)c1ccc(-c2[nH]c3cc(C(=N)N)ccc3c2-c2ccccc2)cc1	9 µg/mL (≈ 25.5 µM)	17 µg/mL (≈ 48.1 µM)	–
N=C(N)c1ccc2[nH]c(/C=C/c3cc4ccc(C(=N)N)cc4o3)cc2c1	8 µg/mL (≈ 23.3 µM)	> 17 µg/mL	–
c1cc2cc(-c3cc4ccc(C5=NCCN5)cc4[nH]3)[nH]c2cc1C1=NCCN1	0.6 µg/mL (≈ 1.63 µM)	1.1 µg/mL (≈ 2.99 µM)	–
c1cc(-c2nc3cc(-c4nc5ccc(C6=NCCN6)cc5[nH]4)ccc3[nH]2)ccc1C1=NCCN1	1.4 µg/mL (≈ 3.14 µM)	22.3 µg/mL (≈ 49.9 µM)	–
N=C(N)c1ccc2[nH]c(/C=C/c3nc4cc(C(=N)N)ccc4[nH]3)nc2c1	> 17 µg/mL	> 17 µg/mL	–
N=C(N)c1ccc2oc(/C=C/c3cc4cc(C(=N)N)ccc4s3)cc2c1	8.7 µg/mL (≈ 24.1 µM)	17 µg/mL (≈ 47.2 µM)	–

Structure (SMILES)	MIC [1]	MIC [2]	further results
N=C(N)c1ccc2oc(CCc3cc4cc(C(=N)N)ccc4o3)cc2c1	> 17 µg/mL	> 17 µg/mL	–
N=C(N)c1ccc2cc(/C=C/c3cc4ccc(C(=N)N)cc4o3)oc2c1	8.3 µg/mL (≈ 24.1 µM)	17 µg/mL (≈ 49.4 µM)	–
N=C(N)c1ccc(-c2cc(-c3ccc(C(=N)N)cc3)on2)cc1	> 15 µg/mL	> 15 µg/mL	–
N=C(N)c1ccc2cc(C(=N)N)[nH]c2c1	> 11 µg/mL	> 11 µg/mL	–
C(=C\c1cc2cc(C3=NCCN3)ccc2o1)/c1ccc(C2=NCCN2)cc1	17.2 µg/mL (≈ 48.3 µM)	17.2 µg/mL (≈ 48.3 µM)	–
N=C(N)c1ccc2oc(/C=C/c3cc4ccc(C(=N)N)cc4o3)cc2c1	> 17 µg/mL	> 17 µg/mL	–
c1cc(-c2cc3ccc(C4=NCCN4)cc3[nH]2)ccc1C1=NCCN1	> 16 µg/mL	> 16 µg/mL	–
N/C(=N\O)c1ccc2oc(/C=C/c3cc4cc(/C(N)=N/O)ccc4o3)cc2c1	> 23 µg/mL	> 23 µg/mL	–
O=C(Nc1ccc(C2=NCCN2)cc1)c1cc2ccc(C3=NCCN3)cc2[nH]1	8.9 µg/mL (≈ 23.9 µM)	17.8 µg/mL (≈ 47.8 µM)	–
C(=C\c1cc2ccc(C3=NCCN3)cc2[nH]1)/c1ccc(Oc2ccc(C3=NCCN3)cc2)cc1	2.6 µg/mL (≈ 5.81 µM)	2.6 µg/mL (≈ 5.81 µM)	–
C(=C\c1cc2ccc(C3=NCCN3)cc2o1)/c1cc2ccc(C3=NCCN3)cc2o1	19 µg/mL (≈ 47.9 µM)	19 µg/mL (≈ 47.9 µM)	–
C(=C\c1cc2cc(C3=NCCN3)ccc2o1)/c1cc2cc(C3=NCCN3)ccc2[nH]1	19 µg/mL (≈ 48 µM)	> 19 µg/mL	–
O=C(Nc1ccc(C2=NCCN2)cc1)c1cc2cc(C3=NCCN3)ccc2o1	18 µg/mL (≈ 48.2 µM)	> 18 µg/mL	–
N=C(N)c1ccc(-c2ccc(-c3ccc(C(=N)N)cc3)s2)cc1	16 µg/mL (≈ 49.9 µM)	> 16 µg/mL	–
Cc1c(/C=C/c2cc3cc(C(=N)N)ccc3o2)oc2cc(C(=N)N)ccc12	> 17 µg/mL	> 17 µg/mL	–
Cc1cc2nc(/C=C/c3nc4cc(C)c(C)cc4[nH]3)[nH]c2cc1C	> 13 µg/mL	> 13 µg/mL	–
N=C(N)c1ccc(/C=C/C=C/c2cc3cc(C(=N)N)ccc3o2)cc1	8.1 µg/mL (≈ 24.5 µM)	16.1 µg/mL (≈ 48.7 µM)	–
c1cc(-c2cc3cc(C4=NCCN4)ccc3s2)ccc1C1=NCCN1	> 17 µg/mL	> 17 µg/mL	–
C(=C\c1cc2ccc(C3=NCCN3)cc2[nH]1)/c1ccc2cc(C3=NCCN3)[nH]c2c1	9.3 µg/mL (≈ 23.6 µM)	18.7 µg/mL (≈ 47.4 µM)	–
N=C(N)c1ccc(/C=C/c2cc3cc(C(=N)N)ccc3[nH]2)cc1	15 µg/mL (≈ 49.4 µM)	> 15 µg/mL	–
